The source of these data is ChEMBL document CHEMBL5352422, “Development of l-Dopa-containing diketopiperazines as blood-brain barrier shuttle” (Eur J Med Chem, 2022).

Activity calls are given as the source filed them. No cut-off for these calls is given here.

Data set [1] is described as follows: Cytotoxicity against rat Cerebral cortex cell at 10 to 500 nM incubated for 24 hrs by MTT assay. The class given is toxicity, cell-based. The note with it: cerebral cortex neuron, 0.5 µM, dose 10-500 nM. The method, boiled down: (§1)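 Primary cultures (rat fetal cortical neurons; human whole-blood cultures with phytohemagglutinin) exposed to aqueous compound at 10–500 nM for 24 h at 37 °C. Then incubated with 0.7 mg/mL MTT for 30 min at 37 °C, formazan extracted with isopropanol/formic acid 95:5, read at 560 nm. Control formazan = 100% viability. Mitomycin C 10^-7 M as positive control; n = 4.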
For orientation: Formazan colour is commonly taken as a measure of viable cells.

Data set [2] can be described thus: Stability of the compound in stimulated intestinal fluid at 40 mg/ml pancreatin by measuring observed rate constant measured upto 180 mins by HPLC analysis. The class given is ADME. The note with it: simulated gi fluid, 3 h. The method, boiled down: (§2)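 USP simulated intestinal fluid containing pancreatin, in a 37 °C shaking water bath. Samples at 0, 60, 120 and 180 min were quenched with ice-cold acetonitrile containing 0.5% formic acid, centrifuged at 4 °C for 10 min, filtered and analyzed by HPLC. Means of three experiments ± SD.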

Data set [3] is described as follows: Induction of DNA damage in Primary human whole blood cell assessed as total DNA damage score at 10 nM incubated for 24 hrs by Comet assay (reference value: 35.4 to 77.9). The class given is functional.
Data set [4] is described as follows: Stability of the compound in stimulated gastric fluid at 40 mg/ml pepsin by measuring observed rate constant measured upto 60 mins by HPLC analysis. The class given is ADME. As to conditions: simulated gi fluid, 1 h. The procedure, abridged: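 USP simulated gastric fluid containing pepsin, preheated, in a 37 °C shaking water bath. Samples at 0, 15, 30 and 60 min were deproteinized with ice-cold acetonitrile containing 0.5% formic acid, centrifuged at 4 °C, filtered and analyzed by HPLC. Means of three experiments.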

A short description of data set [5]: Genotoxicity in human Lymphocyte assessed as micronuclei formation measured per 1000 cells at 500 nM incubated for 72 hrs giemsa staining based analysis (reference value: 4.5 to 17.9). The note with it: 0.5 µM. It is filed as toxicity, cell-based. The method, boiled down:
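Human whole-blood lymphocyte cultures with phytohemagglutinin, incubated with compound for 72 h at 37 °C. Cytochalasin B added at 44 h. Cells fixed in ice-cold methanol/acetic acid 1:1, cytospun, Giemsa-stained. At least 1000 binucleated lymphocytes per concentration scored for micronuclei by one observer.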

A short description of data set [6]: Stability of the compound in hydrochloric acid buffer assessed as chemical hydrolysis by measuring observed rate constant at pH 1.2. The class given is physicochemical. The method, boiled down: (§3)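 Chemical hydrolysis at 37 °C in hydrochloric acid buffer pH 1.2 or phosphate buffer pH 7.4. Remaining compound followed by HPLC with UV detection. t1/2 and k_obs are means of three experiments ± SD.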

Data set [7] is described as follows: Antioxidant activity against Primary human whole blood cell assessed as trolox equivalent of total antioxidant capacity at 500 nM incubated for 24 hrs (19.3 to 32.5 mmolequiv/L ). The class given is functional.
Data set [8] in a line: Induction of DNA damage in rat Cerebral cortex cell assessed as 8-OH-dG adducts formation at 100 nM incubated for 24 hrs by […] (reference value: 0.14 to 1.92 pg/ml). It is filed as functional, Cerebral cortex neuron.
Data set [9] in a line: Induction of DNA damage in Primary human whole blood cell assessed as 8-OH-dG adducts formation at 10 nM incubated for 24 hrs by […] (reference value: 0.12 to 2.21 pg/ml). The class given is functional.
Data set [10] is described as follows: Antioxidant activity against rat Cerebral cortex cell assessed as trolox equivalent of total antioxidant capacity at 500 nM incubated for 24 hrs (14.7 to 27.5 mmolequiv/L ). The class given is functional, Cerebral cortex neuron.
A short description of data set [11]: Stability of the compound in stimulated intestinal fluid at 40 mg/ml pancreatin by measuring half life measured upto 180 mins by HPLC analysis. The class given is ADME. As to conditions: simulated intestinal fluid with pancreatin. The procedure, abridged:
as §2

Data set [12] relates to PC-12. Put plainly: Upregulation of GCLM expression in MPP+ induced rat PC-12 cells at 100 nM pretreated with compound for 24 hrs followed by MPP+ stimulation and measured after 6 hrs. The note with it: time 30.0 hrs. The class given is functional, cell-based. The method, boiled down: (§4)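 PC12 cells pretreated 24 h with compound, then exposed to 25 μM MPP+ for 6 h. mRNA quantified by real-time PCR (95 °C 3 min, then 40 cycles of 95 °C 10 s and 62 °C 30 s), samples in triplicate. Values normalized to β-actin, expressed as 2^-ΔΔCt with untreated cells set to 1.0. n = 3.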

The subject of data set [13] is PC-12. Put plainly: Upregulation of GSTA-2 expression in MPP+ induced rat PC-12 cells at 100 nM pretreated with compound for 24 hrs followed by MPP+ stimulation and measured after 6 hrs. It is filed as functional, cell-based. As to conditions: time 30.0 hrs. The method, boiled down:
as §4

Data set [14] is described as follows: Antioxidant activity against Primary human whole blood cell assessed as H2O2 equivalent of total oxidative stress at 50 nM incubated for 24 hrs (0.6 to 1.9 micromolequiv/L). It is filed as functional.
Data set [15] has as its system PC-12. Put plainly: Upregulation of xCT expression in MPP+ induced rat PC-12 cells at 100 nM pretreated with compound for 24 hrs followed by MPP+ stimulation and measured after 6 hrs. It is filed as functional, cell-based. The note with it: time 30.0 hrs. The procedure, abridged: as §4
A short description of data set [16]: Induction of DNA damage in Primary human whole blood cell assessed as 8-OH-dG adducts formation at 500 nM incubated for 24 hrs by […] (reference value: 0.12 to 2.21 pg/ml). The class given is functional.
Data set [17] in a line: Induction of DNA damage in rat Cerebral cortex cell assessed as total DNA damage score at 500 nM incubated for 24 hrs by Comet assay (reference value: 36.8 to 89.2). It is filed as functional, Cerebral cortex neuron.
Data set [18] has as its target T1, Nuclear factor erythroid 2-related factor 2 (Rattus norvegicus) (UniProt O54968).
T1 sequence (whole entry): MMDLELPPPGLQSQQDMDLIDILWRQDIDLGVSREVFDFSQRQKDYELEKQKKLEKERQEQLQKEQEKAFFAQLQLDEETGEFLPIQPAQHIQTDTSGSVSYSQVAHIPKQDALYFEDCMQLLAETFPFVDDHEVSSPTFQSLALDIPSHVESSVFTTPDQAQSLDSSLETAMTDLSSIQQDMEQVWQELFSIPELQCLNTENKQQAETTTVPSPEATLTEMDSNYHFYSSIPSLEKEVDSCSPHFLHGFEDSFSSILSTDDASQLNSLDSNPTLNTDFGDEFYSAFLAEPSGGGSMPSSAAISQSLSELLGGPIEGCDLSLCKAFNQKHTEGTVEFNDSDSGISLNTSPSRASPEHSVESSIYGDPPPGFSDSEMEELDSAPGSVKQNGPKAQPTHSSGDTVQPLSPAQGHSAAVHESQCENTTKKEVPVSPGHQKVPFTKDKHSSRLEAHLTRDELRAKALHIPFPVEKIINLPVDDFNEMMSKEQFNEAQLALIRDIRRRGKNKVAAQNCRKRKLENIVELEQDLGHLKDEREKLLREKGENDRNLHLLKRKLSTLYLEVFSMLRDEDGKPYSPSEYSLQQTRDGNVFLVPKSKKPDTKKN
Put plainly: Induction of MPP+ induced Nrf2 nuclear translocation in rat PC12 cells at 100 nM incubated for 24 hrs by Western blot analysis. As to conditions: PC-12, filed as activator. The class given is cell-based. The procedure, abridged:
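PC12 cells were incubated 24 h with MPP+ (25 μM) with or without compound (100 nM). Nuclear extracts (30 μg) were run on 10% SDS-PAGE and immunoblotted for Nrf2, with histone H3 as nuclear marker and ECL detection.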
(In general: In western blotting, separated proteins are transferred to a membrane and probed.)

Data set [19] is described as follows: Cytotoxicity against Primary human whole blood cell at 10 to 500 nM incubated for 24 hrs by MTT assay. It is filed as toxicity, cell-based. As to conditions: 0.5 µM, dose 10-500 nM. The method, boiled down:
as §1

Data set [20] is described as follows: Stability of the compound in hydrochloric acid buffer assessed as chemical hydrolysis by measuring half life at pH 1.2. The class given is physicochemical. The procedure, abridged:
as §3

On to `C#CCSC[C@H]1NC(=O)[C@H](Cc2ccc(OC(C)=O)c(OC(C)=O)c2)NC1=O`, for which the Activity result in [1] was “Non-Toxic”; in data set [3], 36; in data set [5], 5.1; in data set [7] it was 19.4 mmolequiv/L; in [8] it was 0.14 pg/mL; in data set [9] it was 0.12 pg/mL. Moreover, the Activity in [10] was 14.8 mmolequiv/L; in [14] it was 0.6 umolequiv/L; in [16], 0.13 pg/mL; in data set [17] it was 38.1; in data set [19] it was “Non-Toxic”. Also, the values for the Kobs in data set [2], in [4] and in [6] were 0.27 h⁻¹, 0.012 h⁻¹ and 0.005 h⁻¹, respectively. Moreover, the figures for the half-life in [11] and in data set [20] were 154 min and 5.56 days, respectively. In addition, the outcome (in the data set on PC-12 [12]; in the data set on PC-12 [13]; with PC-12 [15]; in data set [18]) was Active.

As to `C=CCSC[C@H]1NC(=O)[C@H](Cc2ccc(OC(C)=O)c(OC(C)=O)c2)NC1=O`, the Activity entry is “Non-Toxic” in data set [1]; 35 in data set [3]; 5.2 in [5]; 18.4 mmolequiv/L in data set [7]; 0.15 pg/mL in [8]; 0.12 pg/mL in data set [9]. Besides, the Activity in data set [10] was 14.9 mmolequiv/L; in data set [14], 0.7 umolequiv/L; in data set [16], 0.13 pg/mL; in data set [17], 37.6; in data set [19] it was “Non-Toxic”. Moreover, the Kobs in [4] is 0.031 h⁻¹; in [6] it was 0.037 h⁻¹. Besides, in data set [20], the half-life was 0.787 days.

Usually half-life stands for how long it takes for the measured level to halve.
